Data taken from paper PMC5515376 (Nature, 2016).
“Also recorded” adds a separate entry of the source. Where two headings read alike, the source gives them in different places. Marks after values point to notes of the source that are not given here.

How the values were obtained:
[1] = Mouse pharmacokinetics assay; assay type: in vivo; settings: CD-1 mice
How it was run: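 Female CD-1 mice received single intravenous and oral doses. Parameters were estimated by non-compartmental analysis.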

P. falciparum Dd2 [2] = test: In vitro P. falciparum blood-stage growth inhibition assay; assay type: cell-based, Plasmodium falciparum
[3] = test system: P. falciparum 3D7 stage IV–V gametocytes; test: In vitro transmission-blocking assay; assay type: cell-based, Plasmodium falciparum; settings: P. falciparum (3D7), Gametocyte (IV-V)
How it was run: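 3D7 cultures were treated 3 days with 50 mM N-acetyl-D-glucosamine to remove asexual parasites. Stage IV–V gametocytes were then isolated on a discontinuous Percoll gradient. Gametocytes (1.0 × 10^5 per well) were incubated with compound for 72 h. Viability was measured by CellTiter-Glo luminescence.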

[4] = test system: P. berghei (ANKA GFP-luc) blood-stage parasites; test: In vivo P. berghei blood-stage assay; parameters: species or system Plasmodium berghei; settings: CD-1 mice
hERG channel = hERG channel (Homo sapiens, UniProt Q12809); test: hERG channel inhibition assay; assay type: cell-based; settings: read-out: hERG IC50; IKr
How it was run: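 hERG current was measured in hERG-expressing cell lines by automated patch clamp (QPatch-HTX).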

[5] = test system: P. falciparum (NF54) liver stage; test: In vitro P. falciparum liver-stage assay; assay type: cell-based, Plasmodium falciparum
[6] = test system: P. berghei (ANKA GFP-luc); test: In vivo P. berghei transmission-stage assay; parameters: species or system Plasmodium berghei; settings: for Compound remaining in the circulation (plasma concentration): P. berghei-infected CD-1 mice
P. falciparum Dd2 [7] = assay type: cell-based, Plasmodium falciparum; settings: Dd2 cultures, inocula 10^5 to 10^9, 20 nM (EC90), 60 days
[8] = test system: P. falciparum (NF54) stage V gametocytes; test: P. falciparum standard membrane feeding assay; assay type: cell-based, Plasmodium falciparum
[9] = Metabolic stability assay, mouse liver microsomes; assay type: in vitro ADME
How it was run: (§1)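 Liver microsomes (0.2 mg ml−1) were incubated with compound (0.5 and 5 µM) plus NADPH for 0, 10 and 90 min. Human microsomes or mouse CD-1 microsomes were used, as named in each line. Compound depletion was measured by LC–MS/MS and used to estimate Km, Vmax and half-life.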

[10] = test system: Salmonella typhimurium strains TA100, TA1535, TA98, TA1537 and Escherichia coli strain WP2uvrA; test: Ames test; settings: in the presence or absence of S9 mix
[11] = Plasma protein binding assay; assay type: in vitro ADME
How it was run: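 Binding was measured by equilibrium dialysis in a RED device. Compound at 5 µM, in duplicate, was placed in mouse plasma (0.95% acetonitrile, 0.05% DMSO) against PBS pH 7.4. Incubation was 5 h at 37 °C with 350 r.p.m. orbital shaking. Both sides were analysed by UPLC–MS with single-ion detection.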

[12] = Metabolic stability assay, human liver microsomes; assay type: in vitro ADME
How it was run: as §1

[13] = test system: P. falciparum 3D7^HLH/BRD; test: In vivo P. falciparum transmission-stage assay; parameters: species or system Plasmodium falciparum; settings: huRBC NSG mice; single oral 12.5 mg kg^−1; 7 days after treatment
[14] = test system: P. falciparum (NF54HT-GFP-luc) sporozoites; test: In vivo P. falciparum liver-stage assay; parameters: species or system Plasmodium falciparum
[15] = test system: P. berghei (ANKA GFP-luc) sporozoites; test: In vivo P. berghei causal prophylaxis assay; parameters: species or system Plasmodium berghei; settings: CD-1 mice
Solubility assay in PBS = assay type: physicochemical; settings: PBS pH 7.4 with 1% DMSO
How it was run: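 Compound was prepared at 100 µM in triplicate, both in 100% DMSO and in PBS pH 7.4 with 1% DMSO. Samples were shaken at 750 r.p.m. for 18 h at room temperature. Analysis was by UPLC–MS with single-ion detection. PBS response was fitted to a two-point calibration built from the DMSO samples.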

[16] = test system: major human cytochrome P450 (CYP) isoforms
HepG2 cell line = test: Mammalian cell cytotoxicity assay; assay type: cell-based, human; settings: read-out: HepG2 CC50; 72 h
How it was run: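 HepG2, A549 or HEK293 cells were grown in DMEM with 10% FBS and 1% antibiotic–antimycotic and tested mycoplasma-free. Cells (1 × 10^6) were seeded one day before treatment. They were exposed to ascending compound doses for 72 h, and viability was read by CellTiter-Glo.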

[17] = test system: P. falciparum 3D7^HLH/BRD blood-stage parasites; test: In vivo P. falciparum blood-stage assay; parameters: species or system Plasmodium falciparum; settings: huRBC NSG mice
[18] = IV (2.5) mg/kg, separate assay over 72 h

Chain of hERG channel (Q12809 whole entry): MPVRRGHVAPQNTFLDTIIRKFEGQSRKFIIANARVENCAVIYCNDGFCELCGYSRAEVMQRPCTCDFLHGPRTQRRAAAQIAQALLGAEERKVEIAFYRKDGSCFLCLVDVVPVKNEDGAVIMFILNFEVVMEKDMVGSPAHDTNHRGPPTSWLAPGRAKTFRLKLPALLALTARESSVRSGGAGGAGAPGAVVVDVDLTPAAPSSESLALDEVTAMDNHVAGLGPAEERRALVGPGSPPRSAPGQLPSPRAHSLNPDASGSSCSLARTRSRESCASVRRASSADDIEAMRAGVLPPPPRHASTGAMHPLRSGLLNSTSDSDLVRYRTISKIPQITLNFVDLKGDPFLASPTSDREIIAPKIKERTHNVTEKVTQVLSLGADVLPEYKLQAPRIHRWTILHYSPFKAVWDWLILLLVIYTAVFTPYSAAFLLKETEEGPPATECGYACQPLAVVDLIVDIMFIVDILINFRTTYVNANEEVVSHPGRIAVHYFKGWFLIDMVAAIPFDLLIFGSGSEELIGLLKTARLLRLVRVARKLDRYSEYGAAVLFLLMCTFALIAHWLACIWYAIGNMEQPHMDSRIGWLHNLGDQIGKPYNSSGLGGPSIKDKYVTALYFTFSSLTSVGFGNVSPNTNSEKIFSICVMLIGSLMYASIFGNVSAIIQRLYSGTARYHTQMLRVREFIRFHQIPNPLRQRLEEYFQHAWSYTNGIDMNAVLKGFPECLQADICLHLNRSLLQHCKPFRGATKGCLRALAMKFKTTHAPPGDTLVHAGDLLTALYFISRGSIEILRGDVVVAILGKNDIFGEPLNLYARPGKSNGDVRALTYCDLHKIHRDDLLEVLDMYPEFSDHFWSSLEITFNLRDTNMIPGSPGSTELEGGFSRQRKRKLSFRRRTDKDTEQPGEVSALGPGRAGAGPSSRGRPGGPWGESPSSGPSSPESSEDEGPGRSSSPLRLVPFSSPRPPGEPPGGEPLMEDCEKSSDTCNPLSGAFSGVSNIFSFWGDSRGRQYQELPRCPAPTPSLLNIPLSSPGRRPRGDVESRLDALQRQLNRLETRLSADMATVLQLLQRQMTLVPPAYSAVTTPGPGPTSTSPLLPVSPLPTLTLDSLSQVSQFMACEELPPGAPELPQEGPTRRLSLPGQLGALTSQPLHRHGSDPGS

COc1ccc(NC(=O)N2CCCCN3[C@H](CN(C)C)[C@H](c4ccc(C#Cc5ccccc5)cc4)[C@@H]3C2)cc1 [BRD7929]
AUC (estimated) ([1]; 25 mg kg^−1 single-dose cure, estimated from pharmacokinetic studies): 27.5 µM·h
CL ([1]; IV (2.5) mg/kg): 9.9 mL/min/kg
MRT0-inf ([1]; IV (2.5) mg/kg): 40.5 h
Vss ([1]; IV (2.5) mg/kg): 24 L/kg
AUC0-inf [1, 18]: 11.2 µM·h
CL [1, 18]: 7.1 mL/min/kg
MRT0-inf [1, 18]: 45 h
T1/2 [1, 18]: 32 h
Vss [1, 18]: 19 L/kg
AUC0-t ([1]; IV (2.5) mg/kg, separate assay, t = 72 h): 9 ^# µM*hr
AUC0-t ([1]; IV (2.5) mg/kg, t = 24 h): 3.5 ^¶ µM*hr
Cmax ([1]; PO (10) mg/kg): 540 nM
Tmax ([1]; PO (10) mg/kg): 8 h
F ([1]; PO (10) mg/kg, based on initial intravenous study at 24 h): 79.5 ^§ %
AUC0-t ([1]; PO (10) mg/kg, t = 24 h): 11 ^¶ µM*hr
EC50 (P. falciparum Dd2 [2]; read-out: Pf, Dd2 EC50, blood stage): 0.009 µM
EC50 (P. falciparum Dd2 [2]; read-out: PfDd2 EC50, asexual blood-stage parasites (Dd2), SAR table): 0.009 µM
EC90 (P. falciparum Dd2 [2]; strain Dd2): 0.02 µM
EC50 [3]: 0.16 µM
Cure of the infected animals ([4]; single 25 mg kg^−1 oral dose): 100%
Parasite status up to 30-day end-point (bioluminescent imaging) ([4]; single oral 25 mg kg^−1 or 50 mg kg^−1 dose): parasite-free
Animals showing recrudescence at 6 days after treatment ([4]; single oral dose of 12.5 mg kg^−1, n = 4): One in four animals
Lowest single oral dose achieving sterile cure ([4]; P. berghei): 25 mg/kg
IC50 (hERG channel): 2.1 µM
EC50 [5]: 0.34 µM
Oocysts in mosquito midguts ([6]; CD-1 mice, single oral 5 or 20 mg kg^−1, 2 days before mosquito feeding): No oocysts were detected
Compound remaining in the circulation (plasma concentration) ([6]; oral 25 mg kg^−1, 1 day after treatment): 896.5 ng/mL
Compound remaining in the circulation (plasma concentration) ([6]; oral 25 mg kg^−1, 4 days after treatment): 170.5 ng/mL
Compound remaining in the circulation (plasma concentration) ([6]; oral 25 mg kg^−1, 10 days after treatment): 8.6 ng/mL
Transmission ([6]; oral 1.25 mg kg^−1 and 0.31 mg kg^−1, 2 days before feeding mosquitoes): reduced transmission activity
Transmission ([6]; oral 5 mg kg^−1, 2 days before feeding mosquitoes): complete blocking of transmission
Oocysts in mosquito midguts ([6]; oral 25 mg kg^−1, blood feeding 1, 4 or 10 days after treatment): No oocysts were found
Recrudescence / resistance under constant drug pressure (P. falciparum Dd2 [7]): No recrudescence
EC50 ([8]; read-out: EC50, standard membrane-feeding assay, direct (D), single drug concentration (10 µM) immediately before blood feeding): < 10 µM
EC50 ([8]; read-out: EC50, standard membrane-feeding assay, indirect (ID), parasites treated 24 h before mosquito feeding): 0.27 µM
Mouse Clint [9]: 21 µL/min/mg
Mutagenicity (Ames test) [10]: non-mutagenic
Mouse Plasma protein binding [11]: 99.9%
Human Clint [12]: 31 µL/min/mg
Transcription of asexual marker SBP1 (qRT-PCR) [13]: decreased to undetectable levels
Transcription of mature gametocyte marker Pfs25 (qRT-PCR) [13]: decreased to undetectable levels
Ct value, P. falciparum UCE qRT-PCR ([14]; blood 7 days after inoculation, 40 amplification cycles): 40
Blood-stage marker (P. falciparum UCE transcript) by qRT-PCR ([14]; blood 7 days after inoculation, single 10 mg kg^−1 oral dose): no amplification of the marker was detected; also recorded: not detected
Liver-stage-associated bioluminescence signal ([14]; huHep FRG knockout mice, single 10 mg kg^−1 oral dose 1 day after inoculation): No increase in bioluminescence intensity level; also recorded: no increase in bioluminescence signals
Mice developing blood-stage parasitaemia within a 30-day period ([15]; single dose of 5 or 25 mg kg^−1): none
Lowest single oral dose with no recrudescence ([15]; P. berghei liver-stage model): 5 mg/kg
PBS solubility (Solubility assay in PBS): 15 µM
Inhibition of major human CYP isoforms [16]: no inhibition
CC50 (HepG2 cell line): 9 µM
Lowest single oral dose with no recrudescence ([17]; P. falciparum 3D7^HLH/BRD): 12.5 mg/kg
Rate of the loss of bioluminescence ([17]; single dose 6.25 mg kg^−1): slower
Change in parasite-associated bioluminescence ([17]; single dose 25 mg kg^−1 and 50 mg kg^−1): rapid decrease
